Experimental data pooled from the literature.
Protocols differ between the studies behind these lines.
Target: Myotonin-protein kinase (DMPK, Homo sapiens, UniProt Q09013)
One construct used (Q09013 1-629): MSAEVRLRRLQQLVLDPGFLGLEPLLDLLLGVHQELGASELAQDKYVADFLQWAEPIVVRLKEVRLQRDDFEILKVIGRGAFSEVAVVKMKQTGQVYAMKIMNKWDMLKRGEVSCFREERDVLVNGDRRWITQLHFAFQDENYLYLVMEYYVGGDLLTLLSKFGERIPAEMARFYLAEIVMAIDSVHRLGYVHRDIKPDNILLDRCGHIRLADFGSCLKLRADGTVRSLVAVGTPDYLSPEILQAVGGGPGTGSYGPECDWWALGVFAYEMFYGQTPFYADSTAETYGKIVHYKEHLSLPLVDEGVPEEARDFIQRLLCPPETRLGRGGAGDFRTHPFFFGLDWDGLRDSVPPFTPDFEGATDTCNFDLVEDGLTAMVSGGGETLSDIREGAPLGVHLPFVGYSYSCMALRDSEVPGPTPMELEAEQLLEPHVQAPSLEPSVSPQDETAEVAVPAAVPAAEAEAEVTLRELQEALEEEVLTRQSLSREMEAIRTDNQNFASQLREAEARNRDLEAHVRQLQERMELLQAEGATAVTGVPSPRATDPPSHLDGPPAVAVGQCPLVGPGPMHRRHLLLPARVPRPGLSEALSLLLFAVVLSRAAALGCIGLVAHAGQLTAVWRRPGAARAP

Structure (SMILES) | assay | conditions | remaining binding
CN(C)c1nccc(-c2cnn3ncccc23)n1 | binding | 1 µM | 100%
COc1ncc2cc3ccccc3nc2c1C#N | cell-free assay, competition with immobilised ligand | 5 µM | 100%
O=C(Nc1c[nH]nc1C(=O)NC1CCNCC1)c1cc(F)cc(F)c1 | binding, competition with immobilised ligand | 1 µM | 100%
O=C(NCCCC1CCCCC1)c1ccc(CNC(=O)c2cnn(-c3ccccc3)c2C(F)(F)F)cc1 | cell-free assay, competition with immobilised ligand | 0.1 µM | 83%
CNC(=O)[C@@H]1CC[C@@H](n2c(-c3ccc4cnccc4c3)nc3ccc(C(=O)NCc4cccc(C(N)=O)c4)cc32)C1 | binding, competition with immobilised ligand | 1 µM | 86%
COc1cccc(CNC(=O)c2nc3scc(COCc4ccc(C(=O)O)cc4)c3c(=O)[nH]2)c1 | cell-free assay, competition with immobilised ligand | 1 µM | 85.4%
O=C(c1ccc(Nc2ncc(Cl)c(-c3cc4ccccc4s3)n2)cc1)N1CCC(N2CCCC2)CC1 | binding, competition with immobilised ligand | 1 µM | 75%
C[C@H]1CCN(c2nccc(-c3cnn4ncccc34)n2)C1 | binding | 1 µM | 100%
Nc1ncc2c(n1)-c1c([nH]c3ccc(C#CC4CC4)cc13)CCCC2 | binding, competition with immobilised ligand | 1 µM | 82%
CCS(=O)(=O)c1cc2cc(C[C@@](O)(CC(C)(C)c3ccc(F)cc3C(N)=O)C(F)(F)F)[nH]c2cn1 | cell-free assay, competition with immobilised ligand | 1 µM | 85%
CN(CCCC(F)(F)F)c1nccc(-c2cnn3ncccc23)n1 | binding | 1 µM | 80%
C[C@@H](c1ccc(-n2cnc3c(N)ncnc32)cc1)N1CCc2nn(C)c(Cc3ccccc3)c2C1=O | binding, competition with immobilised ligand | 0.1 µM | 86%
Nc1cnc(N2CCc3cc(S(=O)(=O)Nc4c(F)cc(Cl)cc4F)cc(N4CCCC4=O)c32)nc1 | cell-free assay, competition with immobilised ligand | 1 µM | 100%
O=C(c1ccc(Nc2ncc(Cl)c(-c3ccc(Cl)s3)n2)cc1)N1CCC(N2CCCC2)CC1 | binding, competition with immobilised ligand | 1 µM | 100%
Cn1nc(C(=O)NCc2ccc(C(=O)O)cc2)cc1-c1ccc2[nH]ccc2c1 | cell-free assay, competition with immobilised ligand | 0.1 µM | 76%
COc1ccnn2ncc(-c3ccnc(N(C)C)n3)c12 | binding | 1 µM | 100%
O=C(c1ccc(Nc2nccc(-c3cc4ccccc4s3)n2)cc1)N1CCC(N2CCCC2)CC1 | binding, competition with immobilised ligand | 1 µM | 100%
CC1CCCN1c1nccc(-c2cnn3ncccc23)n1 (stereo not shown) | binding | 1 µM | 94%
CCC(=O)N[C@H]1CC[C@@H](C(=O)N(C)c2ccc(-c3nc4ccccc4o3)cc2)C1 | cell-free assay, competition with immobilised ligand | 1 µM | 100%
N[C@H]1CCN(c2nccc(-c3cnn4ncccc34)n2)C1 | binding | 1 µM | 57%
O=c1nc(-c2ccccn2)sc2ccccc12 | binding, competition with immobilised ligand | 1 µM | 100%
c1cncc(-c2cccc(Nc3nccc(NC4CCCCC4)n3)c2)c1 | binding, competition with immobilised ligand | 10 µM | 100%
